Measured values published in publication PMC10150624 (Journal of Enzyme Inhibition and Medicinal Chemistry, 2023).

How the values were obtained:
[1] = target: EGFR^L858R/T790M (Homo sapiens, UniProt P00533, L858R/T790M); test: EGFR kinase inhibition by ELISA, L858R/T790M; type: biochemical; conditions: EGFR^L858R/T790M versus EGFR^WT, kinase assay
[2] = system: A549 cells; test: Wound healing; type: cell-based; conditions: 5 or 10 μM, 0, 24 and 48 h
How it was run: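 Wound-healing format with A549 cells at 3.6 × 10^5/well, exposed to test compound and imaged at 0, 24 and 48 h. Cell migration into the wound was assessed by microscopy and photography.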

[3] = system: H1975 cells; test: Cell cycle progression by flow cytometry; type: cell-based; conditions: 24 h
How it was run: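 H1975 cells seeded at 3 × 10^5/well and cultured 24 h, then treated with test compound (0.2, 1.0, 5 μM) for 24 h at 37 °C. Cells PBS-washed, fixed overnight in ice-cold 70% ethanol, washed again and stained with PI for 30 min at room temperature in the dark. DNA content analysed by flow cytometry to give the G2/M fraction against an untreated control.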

[4] = system: A549 cells; test: AO/EB fluorescent staining, morphology of apoptotic cells; type: cell-based; conditions: A549 cells, 1, 5 or 10 μM, 48 h
How it was run: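 A549 cells seeded in 6-well plates at 3.6 × 10^5/mL and grown 24 h, then exposed to test compound for a further 48 h; untreated A549 cells served as control. Cells were stained for a few min with AO/EB dual fluorescent solution, then viewed and photographed by forward fluorescence microscopy for apoptotic morphology.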

[5] = system: H1975 cells; test: Apoptosis by flow cytometry, Annexin V/PI double staining; type: cell-based; conditions: H1975, 10 μM, 48 h; total apoptotic cells (Q2 + Q3)
How it was run: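 H1975 cells in log growth seeded at 3 × 10^5/well, held 24 h at 37 °C, 5% CO2, then exposed to test compound at several concentrations for 48 h. Cells harvested by trypsin, PBS-washed, stained with Annexin V-APC for 30 min and then PI for 3 min at room temperature in the dark, diluted in saline and read at once by flow cytometry. Total apoptotic fraction taken as Q2 + Q3.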

Sequence of EGFR^L858R/T790M (P00533 25-1210 T790M/L858R): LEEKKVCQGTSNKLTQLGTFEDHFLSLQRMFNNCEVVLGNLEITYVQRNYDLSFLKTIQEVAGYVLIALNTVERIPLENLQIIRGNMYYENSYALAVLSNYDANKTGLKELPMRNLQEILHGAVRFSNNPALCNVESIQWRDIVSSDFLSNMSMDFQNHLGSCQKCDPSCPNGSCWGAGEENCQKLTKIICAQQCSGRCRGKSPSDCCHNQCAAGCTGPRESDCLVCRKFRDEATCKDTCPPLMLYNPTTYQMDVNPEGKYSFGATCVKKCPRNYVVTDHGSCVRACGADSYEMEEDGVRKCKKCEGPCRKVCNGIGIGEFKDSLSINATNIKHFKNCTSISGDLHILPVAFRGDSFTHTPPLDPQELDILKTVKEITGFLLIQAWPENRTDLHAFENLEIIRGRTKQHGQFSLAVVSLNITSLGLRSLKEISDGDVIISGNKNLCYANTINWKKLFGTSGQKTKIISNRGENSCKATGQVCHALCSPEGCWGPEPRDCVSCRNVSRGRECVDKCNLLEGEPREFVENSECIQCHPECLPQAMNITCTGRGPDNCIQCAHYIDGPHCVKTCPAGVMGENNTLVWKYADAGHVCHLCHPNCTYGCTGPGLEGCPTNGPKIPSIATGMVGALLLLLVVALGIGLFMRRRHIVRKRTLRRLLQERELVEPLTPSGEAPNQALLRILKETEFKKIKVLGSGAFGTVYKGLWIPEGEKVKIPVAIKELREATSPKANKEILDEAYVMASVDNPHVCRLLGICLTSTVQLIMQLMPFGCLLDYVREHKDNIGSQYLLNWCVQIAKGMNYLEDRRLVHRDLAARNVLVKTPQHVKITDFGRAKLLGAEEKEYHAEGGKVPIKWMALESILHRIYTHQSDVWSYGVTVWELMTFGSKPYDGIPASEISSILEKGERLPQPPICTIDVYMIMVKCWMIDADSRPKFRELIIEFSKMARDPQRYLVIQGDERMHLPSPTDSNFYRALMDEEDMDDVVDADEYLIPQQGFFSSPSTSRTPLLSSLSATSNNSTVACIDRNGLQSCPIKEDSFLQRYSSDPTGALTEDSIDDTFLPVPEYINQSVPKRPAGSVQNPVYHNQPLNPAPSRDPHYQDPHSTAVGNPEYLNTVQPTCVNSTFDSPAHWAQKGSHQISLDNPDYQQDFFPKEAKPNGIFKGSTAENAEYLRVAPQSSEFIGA

SMILES: C=C(Cl)C(=O)Nc1cc(Nc2nc(N3CCc4sccc4C3)c3sccc3n2)c(OC)cc1N(C)CCN(C)C [Compound B1, 2-chloro-N-(5-((4–(6,7-dihydrothieno[3,2-c]pyridin-5(4H)-yl)thieno[3,2-d]pyrimidin-2-yl)amino)-2-((2-(dimethylamino)ethyl)(methyl)amino)-4-methoxyphenyl)acrylamide]
- selectivity for EGFR^WT [1]: more than 76 fold
- wound healing [2]: wound healing was slower in the treated group than that in the blank control group
- percentage of G2/M-phase cells ([3]; H1975, 0.2 μM): 24.41%
- percentage of G2/M-phase cells ([3]; H1975, 1.0 μM): 27.68%
- percentage of G2/M-phase cells ([3]; H1975, 5 μM): 31.47%
- apoptosis induction, cell morphology [4]: induce apoptosis in A549 cells in a concentration-dependent manner
- apoptosis rate [5]: 22.1%

SMILES: C=C(Cl)C(=O)Nc1cc(Nc2nc(Nc3cnn(C)c3)c3sccc3n2)c(OC)cc1N(C)CCN(C)C [Compound B7, 2-chloro-N-(2-((2-(dimethylamino)ethyl)(methyl)amino)-4-methoxy-5-((4-((1-methyl-1H-pyrazol-4-yl)amino)thieno[3,2-d]pyrimidin-2-yl)amino)phenyl)acrylamide]
- selectivity for EGFR^WT [1]: more than 16 fold
- wound healing [2]: wound healing was slower in the treated group than that in the blank control group
- apoptosis induction, cell morphology [4]: induce apoptosis in A549 cells in a concentration-dependent manner
